Screening data as filed in PubChem.
Shown are actives, neighbours in structure and some others; about 1.8% of the full set was active somewhere.
Hck-Nef inh: inhibitors of Nef-activated human Hck kinase, primary screen, biochemical, Z-Lyte FRET, 384-well, Hck-YEEI; Tyrosine-protein kinase HCK (Homo sapiens), P08631; Recombinant Hck-YEEI plus Nef, Z-Lyte FRET kinase assay; inhibition, % at 20 µM; 0.68% of 220,000 active; AID 463187, 2010;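 active = Hck-Nef kinase inhibition above about 50%, limit read from the data; inactive = inhibition below that limit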
Target sequence (P08631 whole entry, looked up): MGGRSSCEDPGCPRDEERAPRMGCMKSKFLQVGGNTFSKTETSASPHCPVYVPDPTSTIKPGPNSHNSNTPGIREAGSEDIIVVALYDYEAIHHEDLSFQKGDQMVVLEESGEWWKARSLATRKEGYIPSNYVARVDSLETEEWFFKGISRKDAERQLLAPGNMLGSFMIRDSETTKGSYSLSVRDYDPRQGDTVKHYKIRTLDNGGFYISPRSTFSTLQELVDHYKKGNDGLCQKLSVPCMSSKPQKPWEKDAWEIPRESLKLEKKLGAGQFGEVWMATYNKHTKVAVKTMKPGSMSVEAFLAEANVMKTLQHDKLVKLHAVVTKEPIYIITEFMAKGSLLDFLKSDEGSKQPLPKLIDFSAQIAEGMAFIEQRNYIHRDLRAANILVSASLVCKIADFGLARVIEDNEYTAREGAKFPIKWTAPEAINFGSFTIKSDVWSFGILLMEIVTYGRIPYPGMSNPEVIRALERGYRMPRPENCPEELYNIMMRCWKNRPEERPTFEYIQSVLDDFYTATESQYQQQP
RanGTP-Impb inh: inhibitors of RanGTP-importin-beta interaction, primary screen, biochemical, FRET, CFP-Ran, YFP-importin-beta, homogeneous; Ran GTPase (GTP-bound) - importin-beta complex; cell-free CFP-Ran/YFP-importin-beta FRET ratio; inhibition, % (test concentration not listed); 1.1% of 300,000 active; AID 2216, 2009;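 active = more than half of the replicate wells show a fall in the fluorescence ratio signal beyond about 16%, limit read from the data, passing the limit was not always enough; inconclusive = exactly half of the replicate wells pass the set limit; inactive = fewer than half of replicates pass the limit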
Runt-SMMHC FRET: inhibitors of RUNX1 Runt–CBFb-SMMHC binding, primary screen, biochemical, FRET, Cerulean-Runt, Venus-CBFb-SMMHC, uHTS. Runt-related transcription factor 1 (Homo sapiens) + Core-binding factor subunit beta …. 0.74% of 220,000 active. inhibition, % at 20 µM. Cerulean-Runt/Venus-CBFb-SMMHC FRET ratio 530/480, 1 h. AID 1434, 2008;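 active = mean inhibition across duplicate retests at 20 µM reaching about 50%, limit read from the data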;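 also: inhibitors lower the FRET ratio by blocking Runt binding to CBFb-SMMHC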
Runt-CBFb FRET: inhibitors of RUNX1 Runt–CBFb binding, primary screen, biochemical, FRET, Cerulean-Runt, Venus-CBFb, uHTS. Runt-related transcription factor 1 (Homo sapiens) + Core-binding factor subunit beta …. AID 1496, 2009. 0.46% of 220,000 active. inhibition, % at 20 µM. Cerulean-Runt/Venus-CBFb FRET ratio 530/480, 1 h;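 active = inhibition over about 50% at 20 µM in the single-dose screen, limit read from the data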
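test system = Cerulean-Runt domain fusion protein, energy donor | probe or stimulus = Venus-CBFb binding partner, 100 nM | incubation = two 1 h room-temperature incubations shielded from light | detection = fluorescence energy transfer, 422 nm excitation, 530/480 nm emission | measure = loss of energy transfer signal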
Hits are given with their value; - = inactive; ? = inconclusive; . = no result given; ! = a repeat was not active.

SMILES	Hck-Nef inh	RanGTP-Impb inh	Runt-SMMHC FRET	Runt-CBFb FRET
CCOC(=O)CNC(=O)c1ccc2[nH]c3c(c2c1)CCCC3	-	18	-	-
Cc1ccc(C(=O)C[n+]2cc(Br)cc(Br)c2)cc1[N+](=O)[O-]	-	-	-	-
Oc1c(CN2CCc3ccccc3C2)cc(Cl)c2cccnc12	-	23.0	-	-
N=c1c(S(=O)(=O)c2ccc(Cl)cc2)cc2c(=O)n3ccccc3nc2n1CCc1ccccc1	.	50.4	.	.
Cc1nc(N2CCCCC2)c2sc(=S)n(C)c2n1	-	-	-	-
COC(=O)c1ccc2c(=O)n(CCCCCC(=O)NCc3ccc4c(c3)OCO4)c(=O)[nH]c2c1	-	35.2	-	-
Cc1cccn2c(=O)c3cc(C(=O)NCc4cccnc4)c(=N)n(C(C)C)c3nc12	161	183	79	-
N#CC(C#N)=C1C=C2C=C(N3CCCCC3)CCC2CC1 (configuration not stated)	-	.	77	-
CCOc1ccc2nc(NCCNC(=O)c3cc(OC)c(OC)c(OC)c3)c(C#N)cc2c1	.	112.5	.	.
O=S(=O)(O)c1ccc(N2N=C(c3ccccc3)CC2c2ccccc2)cc1 (configuration not stated)	85	?	-	-
COc1ccccc1NC(=O)c1cc2ccc(O)cc2o/c1=N\O	-	134.8	81.2	95.2
CCOC(=O)C1CCCc2c1[nH]c1c(C(N)=O)cccc21 (configuration not stated)	-	25	-	-
COc1ccc(N2CCN(c3nc(=S)n(-c4ccccc4)c(C)c3C(C)=O)CC2)cc1	-	91.8	-	-
Cc1ccc(NC(=O)c2sccc2C)nc1	.	-	.	.
CN1CCc2c(sc(NC(=O)CS(=O)(=O)c3ccc(F)cc3)c2C(N)=O)C1	.	163	.	.
O=Cc1c(NC2CCCCC2)c2ccccc2[nH]c1=O	.	-	.	.
CC(C)N1CCc2c(sc(NC(=O)c3cc4cc([N+](=O)[O-])ccc4s3)c2C(N)=O)C1	-	32.9	-	-
Cn1c(=O)c(C(=O)COC(=O)c2cc(-c3ccco3)nc3ccccc23)c(N)n(Cc2ccccc2)c1=O	61	-	-	-
COCCOC(=O)c1cc(C(=O)c2cc(F)ccc2O)coc1=N	-	31	120	-
CCN1C=C(C(=O)OC)C(c2cccc(OC)c2OC)C(C(=O)OC)=C1	85	126	86	-
CCOC(=O)N1CCN(C(=O)c2cc3cc(OC)c(OC)cc3[nH]2)CC1	.	-	.	.
COC(=O)c1ccccc1NC(=O)C/C(C)=N/NC(=O)Cc1ccc(Cl)cc1	.	-	.	.
COCCCNC(=O)c1ccc2nc3ccccc3c(=O)n2c1	-	-	-	-
O=C(O)Cn1c(O)c(C=Nc2ccccc2)sc1=S	-	31.0!	73.1	-
CCc1c(C)c(C#N)c2nc3ccccc3n2c1Cl	-	20.6	-	-
SMILES	Hck-Nef inh	RanGTP-Impb inh	Runt-SMMHC FRET	Runt-CBFb FRET
CCCN1CCN(C(=O)c2c(Cl)cnn2C)CC1	.	-	.	.
COc1ccccc1-n1c(SCc2cc(=O)oc3cc(O)ccc23)nc2ccccc2c1=O	-	-	70	-
O=C1N(c2ccccc2)C[C@@H]2C[C@@H](c3cc4ccccc4o3)N3CCC[C@@]123	-	-	-	-
CN(c1ccccc1)S(=O)(=O)c1nnc(NC(=O)c2ccco2)s1	.	-	.	.
C#Cc1ccc(CN2CCC(C(=O)Nc3ccc(Oc4ccccc4)nc3)CC2)cc1	.	-	.	.
Cc1cc(N2C(=O)C(O)=C(C(=O)c3cc4ccccc4o3)C2c2cccs2)no1 (configuration not stated)	.	42	.	.
CC1=Nc2ccccc2/C1=C\c1nc(-c2ccc(C(F)(F)F)cc2)oc1O	-	-	-	-
COCCN1C=C(C(=O)OC)C(c2ccccc2Cl)C(C(=O)OC)=C1	153	58	86	64
O=C(NC1CCCCC1)c1ccc(CS(=O)(=O)c2ccc(Cl)cc2)o1	.	-	.	.
Cc1ccc(-n2c(N)c(-c3nc4ccccc4n3C)sc2=S)cc1	-	28	-	-
N#CC(C#N)=C1C=CC=CN1/C(=C\c1ccccc1Cl)C(=O)c1ccccc1	-	.	-	-
CCS(=O)(=O)Nc1cc2c3c(c1)CCC(=O)N3CCC2	.	-	.	.
Cc1ccc(S(=O)(=O)c2cc3c(=O)n4ccccc4nc3n(CCCN3CCOCC3)c2=N)cc1C	.	135.4	.	.
Cn1ccnc1C(OC(=O)c1ccccc1)C(F)(F)F (configuration not stated)	.	-	.	.
C=CCNC(=O)c1cc2c(=O)n3cc(C)ccc3nc2nc1NCC1CCCO1 (configuration not stated)	179	179	60	-
CN1CCN(c2nnc(-c3ccccc3)c(-c3ccccc3)n2)CC1	-	-	-	-
CC(=O)c1ccc2c(c1)C1C=CCC1C(c1ccncc1)N2 (configuration not stated)	-	-	-	-
CCOC(=O)/C=C1\SCC(=O)N1CC(=O)Nc1ccc(OC)c(OC)c1	-	-	-	-
CC1C2=C(CC(C)(C)CC2=O)NC2=C1C(=O)CC(C)(C)C2	-	136	86	-
Cc1ccccc1NC(=S)C1=C(O)c2sccc2N(C)S1(=O)=O	-	89	50	-
COc1ccc2oc(=N)c(-c3nnc4n3CCCCC4)cc2c1	-	-	-	-
CC(=O)N1CCc2c(sc(NC(=O)CCS(=O)(=O)c3ccccc3)c2C(N)=O)C1	.	-	.	.
CCC(c1nnnn1Cc1ccccc1)N1CCN(c2ccc(OC)cc2)CC1 (configuration not stated)	-	-	-	-
CCCCc1cc(=O)oc2c(CN3CCN(C)CC3)c(O)ccc12	.	-	.	.
CCOC(=O)C(NC(C)=O)(NC(C)C)C(F)(F)F (configuration not stated)	-	-	-	-
SMILES	Hck-Nef inh	RanGTP-Impb inh	Runt-SMMHC FRET	Runt-CBFb FRET
CCCc1cc(SCC(=O)Nc2c(C)n(C)n(-c3ccccc3)c2=O)n2c(nc3ccccc32)c1C#N	-	-	-	-
CN1CC=C2C(C#N)=C(N)C(C#N)(C#N)[C@H](c3ccoc3)[C@H]2C1	-	51.5	59.0	-
N=c1c(S(=O)(=O)c2ccccc2)cc2c(=O)n3ccccc3nc2n1CCCN1CCOCC1	.	155.3	.	.
O=c1[nH]c(C(Cl)Cl)nc2sc3c(c12)CCN(Cc1ccccc1)C3	-	37.0	.	53.7
COc1ccc(CCNC(=O)c2cc3c(=O)n4ccccc4nc3n(CCCN3CCOCC3)c2=N)cc1OC	.	16	.	.
O=C(Nc1cc2c3c(c1)CC(=O)N3CCC2)c1ccc(Br)o1	.	-	.	.
COc1ccccc1C1C2=C(CCCC2=O)N(CC(=O)O)C2=C1C(=O)CCC2	.	118	.	.
Nc1ncncc1-c1ccc2ccccc2c1	-	-	-	-
C=CCOc1ccc2c(c1)c(=O)cc(C(=O)O)n2CC	-	-	-	-
